Screens: PubChem, Columbia University Molecular Screening Center
The full list was thinned out, with hits kept by preference.
INS promoter act = TRM-6 insulin promoter activation. TRM-6 cells, insulin promoter eGFP reporter, imaging; plate-scaled: unstimulated 0, stimulated control 100. activation, % at 2 µM. hit rate 0.81% among 130,000. AID 1296;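 active = activation at 2 µM above a set limit, confirmed on inspection of the cell images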;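 also: share of cells whose green reporter signal exceeds an intensity cutoff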
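System – human fetal islet-derived TRM-6 cells with tamoxifen-inducible insulin promoter–eGFP reporter · Amount – 1,000 cells per well · Schedule – overnight tamoxifen, then two-day compound incubation at 37 °C · Detection – high-content imaging of fixed cells with Hoechst nuclear stain · Read-out – percent cells above green-intensity threshold, converted to percent activation versus plate controls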
* = called active by the depositor.

SMILES | INS promoter act
Cc1ccccc1C(=O)Nc1ccccc1-n1cccc1 | 1
CC1CCN(C(=O)CSCC(=O)Nc2nc(-c3cccs3)cs2)CC1 | 0
Cn1c(C(=O)OC(C(=O)NCc2ccco2)c2ccncc2)cc2sccc21 (stereo not given) | 633*
CN(C)c1oc(-c2ccc(Cl)cc2)nc1S(=O)(=O)c1ccccc1 | -2
Cc1ccc(S(=O)(=O)N2CCCCC2)cc1NC(=O)CSc1nccn1C | 146
COc1cnn(-c2ccc(C)cc2)c(=O)c1Cl | 146
Cc1ccc(C(=O)Cn2c(-c3ccccc3)noc2=O)cc1 | -7
O=C1CCCN1c1ccc(S(=O)(=O)Oc2ccc(Cl)cc2)cc1[N+](=O)[O-] | 4
O=C(c1ccc(NS(=O)(=O)c2cccs2)cc1)N1CCCCC1 | -3
C[N+]1(CC(=O)OCCCc2ccccc2)CCCCC1 | 350*
OCCN(Cc1ccccc1)CC1CC2C=CC1C2 (stereo not given) | 8
Cc1cc(C)n(-c2nc3ccccc3nc2N2CCN(C(=O)c3ccc(Cl)cc3)CC2)n1 | -5
Cc1cc(C(=O)CSc2nnc(-c3cccs3)o2)c(C)n1-c1ccccc1 | 3
O=C(c1cc(Cl)cc(Cl)c1)N1CCOCC1 | -87
Cc1ccc(/C=C/C(=O)Nc2ccc(S(=O)(=O)Nc3ncccn3)cc2)cc1 | -7
Cn1c(Cc2ccccc2)nnc1SCC(=O)c1ccc(Br)s1 | -95
CCCCC(SCC(=O)Nc1ccccc1)C(=O)O (stereo not given) | -36
Cc1cc(NC(=O)CSc2nc3c([nH]c4ccccc43)c(=O)n2-c2cccc(C(F)(F)F)c2)no1 | -5
COc1cc(SC)ccc1C(=O)OC(C)C(=O)NC1CCCC1 (stereo not given) | 0
CCC(C(=O)NCc1cccnc1)c1ccccc1 (stereo not given) | 440*
CCOc1ccc(CCNC(=O)C2CCCN(C(=O)N(C)C)C2)cc1OCC (stereo not given) | 1
O=C1C(=O)c2ccc(-c3ccccc3)cc2-c2ccccc21 | -27
O=C(CNc1ccccc1)N/N=C/c1c[nH]c2ccccc12 | -7
COc1cc(CN(C(=S)NCC(=O)NC2CCCC2)C2CCCC2)cc(OC)c1OC | -7
CN1CCN(C(=O)CN(Cc2ccc(Cl)cc2)S(C)(=O)=O)CC1 | 579*
SMILES | INS promoter act
COc1ccc(CCNC(=O)/C(C#N)=C/c2cccc(OCc3ccccc3)c2)cc1OC | -5
CC(C)CCNC(=O)[C@@H](NC(=O)c1c(F)cccc1F)C(C)C | 94*
CS(=O)(=O)c1ccc(C(=O)N2CCN(Cc3ccccc3)CC2)cc1 | 0
CCOC(=O)C1=C(c2ccccc2)OC(N)=C(C#N)C1c1cccnc1 (stereo not given) | -7
COc1ccc(S(=O)(=O)n2nc(C)cc2C)c(C)c1C | -7
Cc1ccc(CNC(=O)C(CCC(N)=O)NC(=O)OCc2ccccc2)cc1 (stereo not given) | 5
O=C(c1cccc(NS(=O)(=O)c2cccc([N+](=O)[O-])c2)c1)N1CCOCC1 | 0
Cc1nnc(SCc2cc(=O)[nH]c(N3CCCCC3)n2)s1 | -8
O=[N+]([O-])c1ccc(Cc2nnc(-c3ccccc3Cl)o2)cc1 | 344*
COc1cc(/C=C2\C(=O)N(CCC#N)N=C2C)ccc1OCC(=O)Nc1ccccc1 | -3
O=C(Nc1ccccc1Cl)c1cccc(COc2cc(Cl)ccc2Cl)c1 | 1
COc1ccc(C(=O)C2CCCN(Cc3ccc(C#CCCO)cc3)C2)cc1F (stereo not given) | -8
CCCCOC(=O)c1ccc(NC(=S)NC(=O)c2c(Br)c(C)nn2C)cc1 | 9
CCN1/C(=C/c2ccc3cc(C)ccc3[n+]2CC)Sc2ccccc21 | 170
COc1ccc(C(=O)/C=C/Nc2cccc(O)c2)cc1 | 80*
CCOc1cc(S(=O)(=O)N2CCOCC2)ccc1F | -81
CCOc1cc(NC(=O)c2cccs2)c(OCC)cc1NC(=O)c1ccco1 | -3
CC(=O)c1cccc(NC(=O)N2CCCC2C(=O)NCc2ccc3c(c2)OCO3)c1 (stereo not given) | 8
COc1ccc(S(=O)(=O)Nc2cc([N+](=O)[O-])ccc2OC)cc1 | 8
O=C(/C=C/c1ccccc1[N+](=O)[O-])N1CCCCC1 | -3
Cc1ccc(NC(=O)CSc2nnc(-c3ccncc3)n2C)cc1S(=O)(=O)N1CCOCC1 | -8
Cc1ccc(NC(=O)CSc2nnc(-c3cccnc3)s2)cc1 | 9
COC(=O)c1[nH]c2cc(C)ccc2c1NC(=O)CN1CCCc2ccccc21 | 191*
CCOc1ccc(N2C(=O)CC(N(CCc3ccc(OC)cc3)C(=O)/C=C/C(=O)O)C2=O)cc1 (stereo not given) | 106
Cc1nccn1-c1cc(C(C)(C)C)nc2c(-c3ccccc3)cnn12 | -4
SMILES | INS promoter act
COc1cc2c(cc1OC)C(=S)NC(C)(C)C2 | -7
Cc1cc(C)c(NC(=O)Nc2ccccc2)c(Cl)c1 | 0
O=C(CCCN1C(=O)c2ccccc2C1=O)NCc1ccco1 | 239
CC(=O)c1c(C)[nH]c(C(=O)CSc2nnc(C)s2)c1C | 0
O=C1/C(=C/c2ccc(N3CCCC3)cc2)NC(=S)N1C1CC1 | 186*
O=C1C(=Cc2cccs2)C(=O)c2ccccc21 | -7
Cc1c(NC(=O)C(C)OC(=O)[C@@H](NC(=O)c2ccccc2)C(C)C)c(=O)n(-c2ccccc2)n1C (stereo not given in full) | 5
N#Cc1cnn2c(N)c(-c3ccc(Cl)cc3)cnc12 | 9
COC(=O)C1=C(C)NC(=S)NC1c1ccc(-c2cccc(Cl)c2)o1 (stereo not given) | 0
COc1ccc(-c2ccc3c(n2)sc2c(=O)[nH]c(=O)[nH]c23)cc1OC | 136
O=C(COC(=O)C1CC2C=CC1C2)NCc1ccccc1Cl (stereo not given) | 7
CC(=O)c1cc2c(cc1NC(=O)CN1CCCCC1C)OCO2 (stereo not given) | -3
Nc1nonc1NC(=O)CSc1nc2ccccc2s1 | 4
Cc1cc(C)n(-c2cc(C)c(C)cc2Br)n1 | 132*
N=C1SCC(=O)N1c1ncc(Cc2cccc(Cl)c2)s1 | 408*
CCCCCC(=O)NNC(=O)c1ccc(-c2ccccc2)cc1 | 7
CCC(=O)N1CCN(c2ccc(NC(=O)c3ccc(-c4ccccc4)cc3)cc2)CC1 | -3
Cc1ccc(-n2cc(-c3ccccc3)c3c(NN4CCOCC4)ncnc32)cc1 | -4
CC(=O)c1ccc(Oc2nc(-c3cccnc3)nc3ccccc23)cc1 | 0
N=c1n(Cc2ccccc2)c2ccccc2n1CC(O)c1ccco1 (stereo not given) | 0
COc1ccc(CCn2c(-c3ccco3)nc3nc4ccccc4nc32)cc1 | 179*
Cc1ccc(-n2ncc3c(SCc4ccccc4)ncnc32)cc1 | 9
O=C(Cc1c(F)cccc1Cl)N1CCCC1 | 557*
CCCNC(=O)c1ccc(CN2CCOCC2)cc1 | 295*
CCCn1c(SCC(=O)Nc2ccc(C(=O)Nc3ccccc3OC)cc2)n[nH]c1=O | 7
SMILES | INS promoter act
O=C(c1cccc(C(F)(F)F)c1)C1CCCN(Cc2cccn2-c2ccccn2)C1 (stereo not given) | 9
O=C(c1ccc(F)cc1)c1cn[nH]c1-c1ccccc1O | 171*
CCOC(=O)c1c(NC(=O)CN2CCOCC2)sc2c1CCCC2=O | -10
CCOC(=O)N1CC=C2C(C#N)=C(N)C(C#N)(C#N)[C@H](c3ccccc3OCC)[C@H]2C1 | -9
COc1ccc(-c2nc(=S)c3c([nH]2)Oc2ccc(C)cc2C3)cc1O | 4
CC(=O)Nc1ccccc1C(=O)C(=O)Nc1ccc(C(=O)N2CCOCC2)cc1 | -4
Cc1ccc(NC(=O)/C=C/c2ccc([N+](=O)[O-])s2)cc1 | 270*
